Tests used:
Assay type in all cases: functional
[1] = Growth inhibition of human Hs 578T cells assessed as cell growth at 10 '-5 M after 48 hrs by sulforhodamine B assay; conditions: read-out: Activity
[2] = test system: HOP-92; experiment: Growth inhibition of human HOP92 cells assessed as growth inhibition at 10 uM after 48 hrs by sulforhodamine B assay; conditions: HOP-92, 48 h, read-out: GI
[3] = test system: OVCAR-3; experiment: Growth inhibition of human OVCAR3 cells assessed as growth inhibition at 10 uM after 48 hrs by sulforhodamine B assay; conditions: OVCAR-3, 48 h, read-out: GI
[4] = test system: NCI-H522; experiment: Growth inhibition of human NCI-H522 cells assessed as cell growth at 10 '-6 M after 48 hrs by sulforhodamine B assay; conditions: NCI-H522, 48 h, read-out: Activity
[5] = test system: Malme-3M; experiment: Growth inhibition of human MALME-3M cells assessed as cell growth at 10 '-7 M after 48 hrs by sulforhodamine B assay; conditions: read-out: Activity
[6] = test system: HCT-15; experiment: Growth inhibition of human HCT15 cells assessed as cell growth at 10 '-8 M after 48 hrs by sulforhodamine B assay; conditions: HCT-15, 48 h, read-out: Activity
[7] = test system: MDA-MB-231; experiment: Growth inhibition of human MDA-MB-231 cells assessed as cell growth at 10 '-8 M after 48 hrs by sulforhodamine B assay; conditions: MDA-MB-231, 48 h, read-out: Activity
[8] = test system: NCI-H522; experiment: Growth inhibition of human NCI-H522 cells assessed as cell growth at 10 '-8 M after 48 hrs by sulforhodamine B assay; conditions: NCI-H522, 48 h, read-out: Activity
[9] = test system: HL-60(TB); experiment: Growth inhibition of human HL-60(TB) cells assessed as cell growth at 10 '-4 M after 48 hrs by sulforhodamine B assay; conditions: HL-60, 48 h, read-out: Activity
Summary of the method: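 Five-dose NCI protocol with final concentrations of 0.01–100 µM and drug diluted from a DMSO stock (400× the top concentration) in medium with gentamicin. Cells were pre-incubated 24 h, then exposed 48 h at 37 °C. Suspension cells were fixed with 16% final TCA, SRB-stained and read at 515 nm. Percentage growth at each level was [(Ti−Tz)/(C−Tz)]×100, or [(Ti−Tz)/Tz]×100 when Ti < Tz.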

[10] = test system: T47D; experiment: Growth inhibition of human T47D cells after 48 hrs by sulforhodamine B assay
[11] = test system: NCI-H23; experiment: Growth inhibition of human NCI-H23 cells assessed as cell growth at 10 '-8 M after 48 hrs by sulforhodamine B assay; conditions: NCI-H23, 48 h, read-out: Activity
[12] = Growth inhibition of human NCI-ADR-RES cells assessed as cell growth at 10 '-8 M after 48 hrs by sulforhodamine B assay; conditions: read-out: Activity
[13] = test system: MDA-MB-468; experiment: Growth inhibition of human MDA-MB-468 cells assessed as cell growth at 10 '-6 M after 48 hrs by sulforhodamine B assay; conditions: MDA-MB-468, 48 h, read-out: Activity
[14] = test system: SNB-19; experiment: Growth inhibition of human SNB19 cells after 48 hrs by sulforhodamine B assay; conditions: SNB-19, 48 h
[15] = Growth inhibition of human HCC2998 cells assessed as cell growth at 10 '-7 M after 48 hrs by sulforhodamine B assay; conditions: HCC 2998, 48 h, read-out: Activity
[16] = test system: M14; experiment: Growth inhibition of human M14 cells assessed as cell growth at 10 '-4 M after 48 hrs by sulforhodamine B assay; conditions: M14, 48 h, read-out: Activity
[17] = test system: UACC-257; experiment: Growth inhibition of human UACC257 cells assessed as cell growth at 10 '-7 M after 48 hrs by sulforhodamine B assay; conditions: UACC-257, 48 h, read-out: Activity
[18] = test system: ACHN; experiment: Growth inhibition of human ACHN cells assessed as cell growth at 10 '-8 M after 48 hrs by sulforhodamine B assay; conditions: read-out: Activity
Summary of the method: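 Percent growth at each of the five concentrations of the 48 h continuous-exposure NCI SRB screen. Drug stocks were in DMSO at 400× the top final concentration and diluted in medium with gentamicin. Growth was calculated as [(Ti-Tz)/(C-Tz)]×100 when Ti ≥ Tz, or [(Ti-Tz)/Tz]×100 when Ti < Tz. Tz plates were fixed at drug addition; untreated wells served as control. Absorbance was read at 515 nm.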

[19] = test system: SK-MEL-2; experiment: Growth inhibition of human SK-MEL-2 cells assessed as cell growth at 10 '-4 M after 48 hrs by sulforhodamine B assay; conditions: SK-MEL-2, 48 h, read-out: Activity
[20] = test system: A549; experiment: Growth inhibition of human A549 cells after 48 hrs by sulforhodamine B assay; conditions: A549, 48 h
Summary of the method: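 NCI 60-cell-line five-dose screen at 0.01, 0.1, 1, 10 and 100 µM final. Cells were plated at 5,000–40,000/well and grown 24 h at 37 °C, 5% CO2, then exposed to drug continuously for 48 h. Adherent cells were fixed with cold TCA (10% final) and stained with SRB; absorbance read at 515 nm. GI50 is the concentration where [(Ti-Tz)/(C-Tz)]×100 = 50, with Tz plates fixed at drug addition.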

[21] = Growth inhibition of human […] cells assessed as cell growth at 10 uM after 48 hrs by sulforhodamine B assay; conditions: read-out: Activity
Summary of the method: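 NCI-60 primary screen at a single dose of 10^-5 M. Output is mean growth percent of treated cells relative to untreated controls, where values between 0 and 100 indicate growth inhibition and values below 0 indicate cytotoxicity. Cells were plated 24 h before drug, incubated 48 h at 37 °C, 5% CO2, and stained with SRB after TCA fixation. Suspension cells were fixed with 80% TCA (16% final).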

[22] = test system: K562; experiment: Growth inhibition of human K562 cells after 48 hrs by sulforhodamine B assay; conditions: K562, 48 h
Summary of the method: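 NCI 60-cell-line five-dose screen. Cells were plated at 5,000–40,000/well by doubling time and grown 24 h at 37 °C, 5% CO2. Time-zero plates were TCA-fixed. Drug from DMSO stock was tested at 0.01, 0.1, 1, 10 and 100 µM final for 48 h continuous exposure. Read-out was SRB at 515 nm. GI50 is the concentration giving 50% reduction in net protein increase versus untreated control.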

[23] = test system: Malme-3M; experiment: Growth inhibition of human MALME-3M cells assessed as cell growth at 10 '-6 M after 48 hrs by sulforhodamine B assay; conditions: read-out: Activity
[24] = test system: MOLT-4; experiment: Growth inhibition of human MOLT4 cells assessed as cell growth at 10 '-8 M after 48 hrs by sulforhodamine B assay; conditions: MOLT-4, 48 h, read-out: Activity
[25] = test system: SF-295; experiment: Growth inhibition of human SF295 cells assessed as cell growth at 10 '-8 M after 48 hrs by sulforhodamine B assay; conditions: SF-295, 48 h, read-out: Activity
[26] = test system: T47D; experiment: Growth inhibition of human T47D cells assessed as cell growth at 10 '-7 M after 48 hrs by sulforhodamine B assay; conditions: read-out: Activity
[27] = read-out: LD50 (the source's name)

`Cc1cc(=O)oc2cc(OCCn3c(C)nn(-c4ccc(Cl)cc4)c3=O)ccc12` gave a growth at 10 µM [1] of 28%, an inhibition of growth at 10 µM [2] of 52.6% and an inhibition of growth at 10 µM [3] of 85.2%. It also gave a growth at 1 µM [4] of 87%, a growth at 0.1 µM [5] of 104% and a growth at 0.01 µM [6] of 98%. For the same molecule, the growth at 0.01 µM [7] was 96%, the growth at 0.01 µM [8] was 100% and the growth at 100 µM [9] was 1%. The GI50 [10] was 7.55 µM, the TGI [10] was > 1 µM and the CC50 [10, 27] was > 1 µM. The growth at 0.01 µM [11] was 98%, the growth at 0.01 µM [12] was 102% and the growth at 1 µM [13] was 77%. For the same molecule, the GI50 [14] was 5.37 µM, the TGI [14] was > 1 µM and the CC50 [14, 27] was > 1 µM. It also gave a growth at 0.1 µM [15] of 91%, a growth at 100 µM [16] of 28% and a growth at 0.1 µM [17] of 101%. It also gave a growth at 0.01 µM [18] of 111%, a growth at 100 µM [19] of 14% and a GI50 [20] of 6.07 µM. The TGI [20] was > 1 µM, the CC50 [20, 27] was > 1 µM and the growth at 10 µM [21] was 32.9%. For the same molecule, the GI50 [22] was 1.29 µM, the TGI [22] was > 1 µM and the CC50 [22, 27] was > 1 µM. The growth at 1 µM [23] was 82%, the growth at 0.01 µM [24] was 104% and the growth at 0.01 µM [25] was 94%. The growth at 0.1 µM [26] was 99%.

From ChEMBL document CHEMBL2346664, “Synthesis, characterization and in vitro anticancer evaluation of novel 1,2,4-triazolin-3-one derivatives” (2013)
